ChEMBL document CHEMBL1122281, “Synthesis and antifilarial activity of N-[4-[[4-alkoxy-3-[(dialkylamino)methyl]phenyl]amino]- 2-pyrimidinyl]-N'-phenylguanidines” (J Med Chem, 1983)

What was measured:
[1] = tested on: Litomosoides carinii; assay: Antifilarial activity against Litomosoides carinii infections in the Jird at dose 12 mg/kg administered orally; format: functional; settings: route oral
Outline: (§1)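 L. carinii-infected jirds were dosed. Survivors were killed 55–70 days after the first dose, and the pleural and peritoneal cavities were searched for adult worms. Live worms at autopsy were scored as a percentage relative to sham-dosed controls. Adult worm reduction above 60% was the activity criterion.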

[2] = tested on: Litomosoides carinii; assay: Antifilarial activity against Litomosoides carinii infections in the Jird at dose 50 mg/kg administered orally; format: functional; settings: route oral; outline: as §1
[3] = tested on: Litomosoides carinii; assay: Antifilarial activity against Litomosoides carinii infections in the Jird at dose 100 mg/kg administered orally; format: functional; settings: route oral; outline: as §1
[4] = tested on: Litomosoides carinii; assay: Antifilarial activity against Litomosoides carinii infections in the Jird at dose 25 mg/kg administered orally; format: functional; settings: route oral; outline: as §1
[5] = tested on: Litomosoides carinii; assay: Antifilarial activity against Litomosoides carinii infections in the Jird at dose 3 mg/kg administered orally; format: functional; settings: route oral; outline: as §1
[6] = tested on: Litomosoides carinii; assay: Antifilarial activity against Litomosoides carinii infections in the Jird at dose 0.5 mg/kg administered orally; format: functional; settings: route oral; outline: as §1
[7] = tested on: Litomosoides carinii; assay: Antifilarial activity against Litomosoides carinii infections in the Jird at dose 100 mg/kg administered subcutaneously; format: functional; settings: route subcutaneous; outline: as §1
[8] = Antifilarial activity against Litomosoides carinii infections in the Jird at dose 100 mg/kg administered subcutaneously; two or more animals died prematurely considered to be drug toxicity.; format: organism-based, Meriones unguiculatus; set-up: dose 100 mg/kg, route subcutaneous; settings: gerbil, in vivo, sc
Outline: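 Jirds infected with Litomosoides carinii. Surviving animals killed 55–70 days after first drug dose; pleural and peritoneal cavities searched for adult worms. Live worm count at autopsy scored as percentage relative to sham-dosed controls. Activity criterion: adult worm reduction exceeding 60%.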

[9] = tested on: Litomosoides carinii; assay: Antifilarial activity against Litomosoides carinii infections in the Jird at dose 25 mg/kg administered subcutaneously; format: functional; settings: route subcutaneous; outline: as §1

Structure (SMILES)	Reduction of live worms [3]	Reduction of live worms [4]	Reduction of live worms [5]	Reduction of live worms [7]	other results
CCN(CC)Cc1cc(Nc2cc(C(F)(F)F)nc(/N=C(\N)Nc3ccccc3)n2)ccc1OC	–	–	–	–	Reduction of live worms [1]: 38%; Reduction of live worms [2]: 100%
CCOc1ccc(Nc2cc(C(F)(F)F)nc(/N=C(\N)Nc3ccc(Cl)c(Cl)c3)n2)cc1CN(CC)CC	100%	100%	21%	–	–
CN(C)Cc1cc(Nc2cc(C(F)(F)F)nc(/N=C(\N)Nc3ccc(Cl)c(Cl)c3)n2)ccc1O	100%	100%	90%	–	Reduction of live worms [6]: 100%
CN1CCN(Cc2cc(Nc3cc(C(F)(F)F)nc(/N=C(\N)Nc4ccc(C(=O)c5ccccc5)cc4)n3)ccc2O)CC1	–	–	–	8%	–
CCN(CC)Cc1cc(Nc2nc(/N=C(\N)Nc3ccc(Cl)c(Cl)c3)nc3c2CCCC3)ccc1O	–	–	–	0%	–
CCN(CC)Cc1cc(Nc2cc(C(F)(F)F)nc(/N=C(\N)Nc3ccc(C(F)(F)F)cc3)n2)ccc1OC	100%	100%	73%	100%	–
CCN(CC)Cc1cc(Nc2cc(C(F)(F)F)nc(/N=C(\N)Nc3ccc(Cl)c(Cl)c3)n2)ccc1OC(C)C	100%	100%	11%	100%	–
CCN(CC)Cc1cc(Nc2cc(C(F)(F)F)nc(/N=C(\N)Nc3ccc(C(=O)c4ccccc4)cc3)n2)ccc1OCc1ccccc1	27%	–	–	0%	–
N/C(=N\c1ccc(Cl)c(Cl)c1)Nc1nc(Nc2ccc(O)c(CNCC3CCCCC3)c2)cc(C(F)(F)F)n1	–	–	–	4%	–
CN(C)Cc1cc(Nc2cc(C(F)(F)F)nc(/N=C(\N)Nc3ccc(C(=O)c4ccccc4)cc3)n2)ccc1O	–	32%	-22%	100%	–
CCN(CC)Cc1cc(Nc2cc(C(F)(F)F)nc(/N=C(\N)Nc3ccc(C(=O)c4ccccc4)cc3)n2)ccc1O	6%	–	–	6%	–
CN1CCN(Cc2cc(Nc3cc(C(F)(F)F)nc(/N=C(\N)Nc4ccccc4)n3)ccc2O)CC1	91%	–	–	–	Reduction of live worms [1]: 0%; Reduction of live worms [2]: 78%
CCN(CC)Cc1cc(Nc2cc(C(F)(F)F)nc(/N=C(\N)Nc3ccc(Oc4ccccc4)cc3)n2)ccc1OCc1ccccc1	22%	–	–	0%	–
CN1CCN(Cc2cc(Nc3cc(C(F)(F)F)nc(/N=C(\N)Nc4ccc(Oc5ccccc5)cc4)n3)ccc2O)CC1	–	–	–	8%	–
COc1ccc(Nc2cc(C(F)(F)F)nc(/N=C(\N)Nc3ccc(Cl)cc3)n2)cc1CN1CCCC1	–	–	99%	–	Reduction of live worms [6]: 100%; Reduction of live worms [1]: 100%; Reduction of live worms [2]: 100%
CCNCc1cc(Nc2cc(C(F)(F)F)nc(/N=C(\N)Nc3ccc(Oc4ccccc4)cc3)n2)ccc1OC	–	–	–	0%	–
CCN(CC)Cc1cc(Nc2cc(C(F)(F)F)nc(/N=C(\N)Nc3ccccc3)n2)ccc1O	–	–	–	–	Reduction of live worms [1]: 47%; Reduction of live worms [2]: 100%
CCN(CC)Cc1cccc(Nc2cc(C(F)(F)F)nc(/N=C(\N)Nc3ccc(Cl)c(Cl)c3)n2)c1	100%	100%	83%	–	–
CN(C)Cc1cc(Nc2cc(C(F)(F)F)nc(/N=C(\N)Nc3ccc(C(F)(F)F)cc3)n2)ccc1O	–	100%	54%	–	Animals dead [8]: > 2
CCOc1ccc(Nc2cc(-c3ccccc3)nc(/N=C(\N)Nc3ccc(Cl)c(Cl)c3)n2)cc1CN(CC)CC	–	78%	15%	–	Animals dead [8]: > 2
CCNCc1cc(Nc2cc(C(F)(F)F)nc(/N=C(\N)Nc3ccc(Cl)c(Cl)c3)n2)ccc1O	–	100%	97%	100%	Reduction of live worms [6]: 97%; Reduction of live worms [9]: 100%
CCN(CC)Cc1cc(Nc2cc(C(F)(F)F)nc(/N=C(\N)Nc3ccc(Oc4ccccc4)cc3)n2)ccc1O	9%	–	–	3%	–
CN(C)Cc1cc(Nc2cc(C(F)(F)F)nc(/N=C(\N)Nc3ccc(Oc4ccccc4)cc3)n2)ccc1O	–	–	–	12%	–
CCNCc1cc(Nc2cc(-c3ccccc3)nc(/N=C(\N)Nc3ccc(Cl)c(Cl)c3)n2)ccc1OC	–	–	–	0%	–
